≈ marks a conversion by molar mass, not a printed value.
Legend:
Acinetobacter baumannii = assay: Antimicrobial activity against Acinetobacter baumannii ATCC 15151 assessed as growth inhibition after 18 hrs by MTT assay; type: functional; settings: ATCC 15151, 18 h
Summary of the method: (§1)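 Bacterial suspensions were adjusted to about 5×10^5 CFU/mL and treated with compounds in 2-fold serial dilutions. They were incubated for 18 h as ATCC recommends. Viability was read by MTT because the compounds are coloured.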

[1] = Antiproliferative activity against human HeLa cells after 72 hrs by MTT assay; type: cell-based
Candida albicans = assay: Antimicrobial activity against Candida albicans ATCC 26555 assessed as growth inhibition after 18 hrs by MTT assay; type: functional; settings: ATCC 26555, 18 h
Staphylococcus aureus [2] = assay: Antimicrobial activity against methicillin-susceptible Staphylococcus aureus ATCC 29213 assessed as growth inhibition after 18 hrs by MTT assay; type: functional; settings: ATCC 29213, 18 h; summary of the method: as §1
Enterococcus faecalis = assay: Antimicrobial activity against low-level vancomycin-resistant Enterococcus faecalis ATCC 51299 assessed as growth inhibition after 18 hrs by MTT assay; type: functional; settings: ATCC 51299, 18 h
Summary of the method: (§2)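 Bacterial suspensions adjusted to ~5×10^5 CFU/mL, treated with compounds in 2-fold serial dilutions, incubated per ATCC recommendations for 18 h. Viability read by MTT method, used because the compounds are coloured.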

Staphylococcus aureus [3] = assay: Antimicrobial activity against methicillin-resistant Staphylococcus aureus BAA-44 assessed as growth inhibition after 18 hrs by MTT assay; type: functional; settings: BAA-44, 18 h; summary of the method: as §2
Pseudomonas aeruginosa = assay: Antimicrobial activity against Pseudomonas aeruginosa ATCC 27853 assessed as growth inhibition after 18 hrs by MTT assay; type: functional; settings: ATCC 27853, 18 h; summary of the method: as §1

Row | SMILES | MIC (Acinetobacter baumannii) [µM] | GI50 at 72 h [1] [µM] | MIC (Candida albicans) [µM] | MIC (Staphylococcus aureus [2]) [µM] | MIC (Enterococcus faecalis) [µM] | MIC (Staphylococcus aureus [3]) [µM] | MIC (Pseudomonas aeruginosa) [µM]
1 | Brc1ccc(/N=N/c2c(-c3ccc(Br)cc3)[nH]c3ccccc23)cc1 | > 100 | 9 | > 100 | 6.3 (≈ 2.87 µg/mL) | 6.3 (≈ 2.87 µg/mL) | 12.5 (≈ 5.69 µg/mL) | > 100
2 | Brc1ccc(/N=N/c2c[nH]c3ccccc23)cc1 | > 100 | 49 | 25 (≈ 7.5 µg/mL) | 6.3 (≈ 1.89 µg/mL) | 12.5 (≈ 3.75 µg/mL) | 6.3 (≈ 1.89 µg/mL) | > 100
3 | Clc1ccc(/C=C/c2c[nH]c3ccccc23)cc1 | > 100 | 64 | > 100 | 25 (≈ 6.34 µg/mL) | > 100 | > 100 | > 100
4 | Clc1ccc(Oc2c(-c3ccc(Cl)cc3)[nH]c3ccccc23)cc1 | > 100 | 9 | > 100 | 1.6 (≈ 0.567 µg/mL) | 12.5 (≈ 4.43 µg/mL) | 3.1 (≈ 1.1 µg/mL) | > 100
5 | O=C(c1ccc(Cl)cc1)c1c(-c2ccc(Cl)cc2)[nH]c2ccccc12 | > 100 | 19 | > 100 | > 100 | > 100 | > 100 | > 100
6 | Clc1ccc(Sc2c(-c3ccc(Cl)cc3)[nH]c3ccccc23)cc1 | > 100 | 6 | > 100 | 1.6 (≈ 0.592 µg/mL) | 3.1 (≈ 1.15 µg/mL) | 3.1 (≈ 1.15 µg/mL) | > 100
7 | CN[C@H](CC(C)C)C(=O)N[C@H]1C(=O)N[C@@H](CC(N)=O)C(=O)N[C@H]2C(=O)N[C@H]3C(=O)N[C@H](C(=O)N[C@H](C(=O)O)c4cc(O)cc(O)c4-c4cc3ccc4O)[C@H](O)c3ccc(c(Cl)c3)Oc3cc2cc(c3O[C@@H]2O[C@H](CO)[C@@H](O)[C@H](O)[C@H]2O[C@H]2C[C@](C)(N)[C@H](O)[C@H](C)O2)Oc2ccc(cc2Cl)[C@H]1O [VANCOMYCIN] |  |  |  | 2.8 (≈ 4.06 µg/mL) | 86.3 (≈ 125 µg/mL) | 2.8 (≈ 4.06 µg/mL) | 
8 | Clc1ccc(Oc2c(-c3ccc(Cl)cc3)[nH]c3ccc(Cl)cc23)cc1 | > 100 | 8 | > 100 | 1.6 (≈ 0.622 µg/mL) | 12.5 (≈ 4.86 µg/mL) | 0.6 (≈ 0.233 µg/mL) | > 100
9 | Clc1ccc(Sc2c(-c3ccc(Cl)cc3)[nH]c3ccc(Cl)cc23)cc1 | > 100 | 8 | > 100 | 1.6 (≈ 0.648 µg/mL) | 6.3 (≈ 2.55 µg/mL) | 1.3 (≈ 0.526 µg/mL) | > 100
10 | Clc1ccc(Oc2c(-c3ccc(Cl)cc3)[nH]c3ccc(Br)cc23)cc1 | > 100 | 3 | > 100 | 3.1 (≈ 1.34 µg/mL) | 12.5 (≈ 5.41 µg/mL) | 3.1 (≈ 1.34 µg/mL) | > 100
11 | Clc1ccc(Sc2c(-c3ccc(Br)cc3)[nH]c3ccccc23)cc1 | > 100 | 12 | > 100 | 1.6 (≈ 0.664 µg/mL) | 3.1 (≈ 1.29 µg/mL) | 3.1 (≈ 1.29 µg/mL) | > 100
12 | COc1ccc2[nH]c(-c3ccc(Cl)cc3)c(Oc3ccc(Cl)cc3)c2c1 | > 100 | 24 | > 100 | 12.5 (≈ 4.8 µg/mL) | 25 (≈ 9.61 µg/mL) | 6.3 (≈ 2.42 µg/mL) | > 100
13 | CC1(C)S[C@@H]2[C@H](NC(=O)Cc3ccccc3)C(=O)N2[C@H]1C(=O)O [PENICILLIN G] |  |  |  | 23.9 (≈ 7.99 µg/mL) | 11.9 (≈ 3.98 µg/mL) | > 100 | 
14 | Clc1ccc(-c2cc3ccccc3[nH]2)cc1 | > 100 | > 100 | > 100 | > 100 | > 100 | > 100 | > 100
15 | Fc1cccc2c(Oc3ccc(Cl)cc3)c(-c3ccc(Cl)cc3)[nH]c12 | > 100 | 13 | > 100 | 1.6 (≈ 0.596 µg/mL) | 3.1 (≈ 1.15 µg/mL) | 1.3 (≈ 0.484 µg/mL) | > 100
16 | Clc1ccc(-c2cc3[nH]c4ccccc4c3cc2-c2ccc(Cl)cc2)cc1 | > 100 | 16 | > 100 | > 100 | > 100 | > 100 | > 100
17 | Clc1ccc(/N=N/c2c[nH]c3ccccc23)cc1 | > 100 | 23 | 12.5 (≈ 3.2 µg/mL) | 12.5 (≈ 3.2 µg/mL) | 25 (≈ 6.39 µg/mL) | 12.5 (≈ 3.2 µg/mL) | > 100
18 | COc1ccc(/N=N/c2c(-c3ccc(OC)cc3)[nH]c3ccccc23)cc1 | > 100 | 23 | > 100 | 3.1 (≈ 1.11 µg/mL) | > 100 | 50 (≈ 17.9 µg/mL) | > 100
19 | O=S(=O)(c1ccc(Cl)cc1)c1c(-c2ccc(Cl)cc2)[nH]c2ccccc12 | > 100 | 14 | > 100 | > 100 | > 100 | > 100 | > 100
20 | Clc1ccc(/N=N/c2c(-c3ccc(Br)cc3)[nH]c3ccccc23)cc1 | > 100 | 13 | > 100 | 6.3 (≈ 2.59 µg/mL) | 6.3 (≈ 2.59 µg/mL) | 6.3 (≈ 2.59 µg/mL) | > 100
21 | Fc1ccc2[nH]c(-c3ccc(Cl)cc3)c(Oc3ccc(Cl)cc3)c2c1 | > 100 | 13 | > 100 | 1.6 (≈ 0.596 µg/mL) | 6.3 (≈ 2.35 µg/mL) | 1.6 (≈ 0.596 µg/mL) | > 100
22 | Clc1ccc(/C=C/c2[nH]c3ccccc3c2/C=C/c2ccc(Cl)cc2)cc1 | > 100 | 69 | > 100 | > 100 | > 100 | > 100 | > 100

Reference: ChEMBL document CHEMBL1806381, “Unprecedented C-2 arylation of indole with diazonium salts: Syntheses of 2,3-disubstituted indoles and their antimicrobial activity” (Bioorg Med Chem Lett, 2011)
